Runt-SMMHC FRET: blocks binding of human RUNX1 Runt domain to CBFb-SMMHC | inhibition, % at 20 µM | 220,000 compounds, 0.74% hits | Cerulean-Runt/Venus-CBFb-SMMHC FRET ratio 530/480, 1 h | AID 1434;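 active means mean inhibition across duplicate retests at 20 µM reaching about 50%, limit read from the data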;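 further: 0% = DMSO wells and 100% = wells with excess untagged CBFb-SMMHC; inhibitors lower the FRET ratio by blocking Runt binding to CBFb-SMMHC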
Target sequence (Q01196 whole entry, looked up, the tested form may be a part): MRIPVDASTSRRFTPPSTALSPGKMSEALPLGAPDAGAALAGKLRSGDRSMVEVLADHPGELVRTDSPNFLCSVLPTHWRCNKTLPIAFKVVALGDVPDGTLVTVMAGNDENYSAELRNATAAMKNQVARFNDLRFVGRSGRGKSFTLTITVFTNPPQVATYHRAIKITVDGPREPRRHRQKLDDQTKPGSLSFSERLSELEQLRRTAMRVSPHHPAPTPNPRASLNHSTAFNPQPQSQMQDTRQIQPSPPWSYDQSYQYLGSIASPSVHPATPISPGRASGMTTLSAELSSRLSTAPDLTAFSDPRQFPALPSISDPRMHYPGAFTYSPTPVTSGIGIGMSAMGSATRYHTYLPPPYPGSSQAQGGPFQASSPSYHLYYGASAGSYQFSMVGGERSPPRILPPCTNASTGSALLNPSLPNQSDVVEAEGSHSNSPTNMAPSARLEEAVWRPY
Target sequence (Q13951 whole entry, looked up, the tested form may be a part): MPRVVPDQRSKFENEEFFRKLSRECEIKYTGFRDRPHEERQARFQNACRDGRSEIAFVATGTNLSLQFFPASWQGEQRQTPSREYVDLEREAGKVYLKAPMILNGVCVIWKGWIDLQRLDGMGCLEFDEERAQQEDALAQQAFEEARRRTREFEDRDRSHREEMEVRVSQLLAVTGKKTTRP
CaV13 FRET inh: Primary screen for inhibitors of IQ motif and Ca2+-dependent inactivation inhibitor domain binding in CACNA1D, Förster resonance energy transfer in living cells, … | 340,000 compounds, 0.098% hits | AID 743397 | HEK cells, CFP/YFP FRET ICDI-IQ, plate reader, 10 min; percent FRET-ratio fall versus neutral wells | inhibition, % at 12.3 µM;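 active means mean replicate inhibition of at least 30% and at least 1% of replicates passing that level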;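 further: 0% = median of the neutral control wells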
Runt-CBFb FRET: inhibitors of human RUNX1 Runt domain binding to CBFb. AID 1496. inhibition, % at 20 µM. Cerulean-Runt/Venus-CBFb FRET ratio 530/480, 1 h. 220,000 compounds, 0.46% hits;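 active means inhibition over about 50% at 20 µM in the single-dose screen, limit read from the data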;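 further: 0% = DMSO wells and 100% = excess unlabeled CBFb competitor control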
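test system = Cerulean-tagged RUNX1 Runt domain (FRET donor) fusion protein | reagent = Venus-CBFb binding partner, 100 nM | incubation = protein complex preformed 1 h, compound exposure 1 h, room temperature, dark | detection = FRET fluorescence | read-out basis = loss of energy transfer signal | controls = 5 µM unlabeled CBFb as full-inhibition high control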
Hck Nef HTS: inhibitors of human Hck kinase activated by Nef | P08631 | Recombinant Hck-YEEI plus Nef, Z-Lyte FRET kinase assay | inhibition, % at 20 µM | 220,000 compounds, 0.68% hits;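 active means Hck-Nef kinase inhibition above about 50%, limit read from the data; inactive means inhibition below that limit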;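 further: 0% = DMSO with Hck plus Nef and 100% = Hck alone without Nef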
RanGTP-Impb inh: inhibitors of RanGTP-importin-beta interaction, primary screen, biochemical, FRET, CFP-Ran, YFP-importin-beta, homogeneous; cell-free CFP-Ran/YFP-importin-beta FRET ratio; inhibition, % (concentration not given with the values); 300,000 compounds, 1.1% hits;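 active means more than half of the replicate wells show a fall in the fluorescence ratio signal beyond about 16%, limit read from the data, passing the limit was not always enough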;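 further: 0% = DMSO wells and 100% = Ran loaded with GDP instead of GTP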
YIC counter: counter-screen for RanGTP-importin-beta inhibitors: YIC FRET probe; shares compounds with RanGTP-Impb inh; Purified YIC probe, intramolecular FRET ratio YFP/CFP; IC50, µM; 1,000 compounds, 40% hits; AID 435026;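 active means fitted half-maximal inhibitory concentration no more than tenfold above the top dose tested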
Starred values were filed as active, the others as inactive; ? = inconclusive; . = no result shown. Only some compounds are listed: those with a hit (about 1.5% of all), similar ones and a draw of the others.

SMILES | Runt-SMMHC FRET | CaV13 FRET inh | Runt-CBFb FRET | Hck Nef HTS | RanGTP-Impb inh | YIC counter
COc1ccc(-c2c(N)nnc3c2[nH]c2ccccc23)cc1OC | 4 | -1 | 0 | 2 | 27* | >50
COC(=O)C1=CN(Cc2ccc(OC)c(OC)c2)C=C(C(=O)OC)C1c1ccccc1F | . | -3 | . | . | 28* | 11*
CC(C)C(C(=O)O)N1C(=O)C2C3CCC(C3)C2C1=O (stereo unspecified) | . | -6 | . | . | . | .
CCc1c(C)sc(NC(=O)c2cccs2)c1C#N | -10 | -6 | -2 | 5 | 1 | .
COc1ccc(/C=N/NC(=O)c2ccc(Cl)cc2Cl)cc1COC(C)=O | -1 | -5 | -1 | 1 | 4 | .
C/C(=N\NC(=S)NCc1ccccc1)c1cccc(Br)c1 | -4 | -18 | 0 | 1 | 46* | >50
Cc1nc2ccccc2n1CC(=O)N1CC(=O)Nc2ccccc21 | 0 | . | 3 | 1 | 18* | >50
CN(Cc1ccccc1)Cc1c(O)ccc2ccccc12 | . | -5 | . | . | 3 | .
COc1ccc(N/N=C(\C#N)C(N)=O)cc1 | 3 | 10 | 1 | 3 | -2 | .
CNS(=O)(=O)c1cc(OC)c(OC)cc1CC(=O)OC | 2 | -5 | 0 | 21 | 21* | >50
COc1ccccc1-n1c(-c2ccco2)n[nH]c1=S | . | -19 | . | . | 0 | .
CCOC(=O)C(=O)Nc1cc(C(=O)OC)cc(C(=O)OC)c1 | 3 | -4 | -1 | -9 | 16* | >50
Oc1nc(Nc2ccc(F)cc2)sc1/C=C1\C=Nc2ccccc21 | -3 | -2 | -5 | 25 | 19* | >50
CC(=O)Nc1cccc(C(=O)N/N=C/c2ccc(F)cc2)c1 | 0 | -16 | -2 | 4 | 22* | >50
N=c1c(S(=O)(=O)c2ccc(Cl)cc2)cc2c(=O)n3ccccc3nc2n1Cc1cccnc1 | . | . | . | . | 33* | ?
COc1ccc(NC(=O)CS(=O)c2ccc(Br)cc2)cc1 (stereo unspecified) | . | -5 | . | . | -3 | .
Cc1ccc(-c2nc(CSCC(=O)N3CCN(c4ccccn4)CC3)c(C)o2)cc1 | 0 | -1 | 2 | 6 | -1 | .
COc1ccccc1N1CCN(C(=O)/C=C/c2ccc(C)cc2)CC1 | -3 | -5 | -4 | 4 | 20* | >50
CC(C)C(=O)Nc1ccc(Oc2ccc3c(c2)C(=O)NC3=O)cc1 | . | -4 | . | . | 3 | .
CCOC(=O)c1c(NC(=O)Nc2ccc(F)cc2)sc2c1CCN(C)C2 | 15 | 11 | 16 | 6 | 20* | >50
CC(C)Sc1nc(N2CCOCC2)c2c(c1C#N)CC(C)(C)N(C)C2 | 79* | . | 36 | 2 | 27* | 39*
O=c1[nH]c2c(s1)C(c1ccco1)C1C3CCC(C3)C1S2 (stereo unspecified) | 4 | . | 8 | -19 | 24* | >50
Cc1ccc(N=Cc2cc3c(cc2[N+](=O)[O-])OCO3)cc1[N+](=O)[O-] | . | -2 | . | . | 20* | >50
CN(C)c1cccc(C(=O)NCc2ccccc2Cl)c1 | -3 | -5 | -1 | 8 | . | .
CC1(C2CC2)NC(=O)N(CC(=O)Nc2ccccc2C#N)C1=O (stereo unspecified) | . | -16 | . | . | . | .
SMILES | Runt-SMMHC FRET | CaV13 FRET inh | Runt-CBFb FRET | Hck Nef HTS | RanGTP-Impb inh | YIC counter
OCCNc1c2ccccc2nc2c(F)c(F)c(F)c(F)c12 | . | -6 | 47 | 0 | 20* | 6.5*
Cn1c(SCc2cccc([N+](=O)[O-])c2)nc2c(c1=O)SCC2 | -1 | 1 | 0 | 22 | 16* | >50
CC1(C)Cn2c(nnc2-c2ccccc2)S1 | 0 | . | 2 | 0 | -4 | .
Cc1cc(C)c2nc(N3CCOCC3)c(C#N)cc2c1 | . | -2 | . | . | 24* | 19*
CCNC(=O)/C(C#N)=C/c1c(N2CCCCCC2)nc2ccccn2c1=O | . | -20 | . | . | 1 | .
COc1ccc(CCNC(=O)C2CCN(C(=O)c3ccc(F)cc3)CC2)cc1OC | . | -2 | . | . | 0 | .
